Series [1] has as its target [Pyruvate dehydrogenase (acetyl-transferring)] kinase isozyme 2, mitochondrial (Homo sapiens, UniProt Q15119). In words: Inhibition of recombinant PDHK2 (unknown origin) expressed in Escherichia coli incubated for 1 hr by ELISA.
Series [2] has as its target T1, [Pyruvate dehydrogenase (acetyl-transferring)] kinase isozyme 3, mitochondrial (Homo sapiens, UniProt Q15120). In words: Inhibition of recombinant PDHK3 (unknown origin) expressed in Escherichia coli incubated for 1 hr by ELISA. For orientation: An ELISA detects its analyte on a solid surface through an enzyme-linked reagent.
Series [3] concerns the target T2, Heat shock protein HSP90 (Homo sapiens, UniProt P07900+P08238). In words: Inhibition of HSP90 in human NCI-H1299 cells assessed as reduction in AKT protein levels at 10 uM incubated for 12 hrs by immunoblotting method. Type of series: cell-based. The gist of the method:
(§1)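 NCI-H1299 cells were treated for 12 h and lysed in RIPA buffer with protease inhibitors. Equal protein was loaded per lane, run on a gel and transferred to nitrocellulose. Membranes were blocked in TBST with 3% BSA for 1 h at room temperature, then probed with primary antibody for 2 h and secondary antibody for 1 h, both at room temperature. Bands were detected by ECL.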
In general terms: A western blot detects proteins with antibodies after separation by electrophoresis.

Series [4] can be described thus: Apparent permeability from apical to basolateral side in human Caco2 cells. The note with it: Caco-2.
Series [5] concerns NCI-H1299. In words: Increase in ROS production in human NCI-H1299 cells at incubated for 12 hrs by DCFH-DA staining based fluorescence assay. Type of series: functional, cell-based. The gist of the method: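 Cells loaded with 5 µmol/L DCFH-DA in fresh medium for 30 min after compound treatment, washed with PBS, and intracellular ROS read as fluorescence intensity by flow cytometry.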

Series [6] has as its system NCI-H1299. In words: Increase in oxygen consumption rate/extracellular acidification rate ratio in human NCI-H1299 cells at 10 uM incubated for 12 hrs. It is filed as functional, cell-based.
Series [7] addresses T2, Heat shock protein HSP90. The series can be described thus: Inhibition of HSP90 in human NCI-H1299 cells assessed as reduction in HER2 protein levels at 10 uM incubated for 12 hrs by immunoblotting method. It is filed as cell-based. In short, it runs like this:
as §1

Series [8] deals with T2, Heat shock protein HSP90. In words: Inhibition of geldanamycin-BODIPY binding to full-length HSP90 (unknown origin) by fluorescence polarization based competition assay. Type of series: protein assay. In short, it runs like this:
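Fluorescence polarization competition using full-length HSP90 and geldanamycin-BODIPY as probe.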
For orientation: Polarisation of emitted light reports the rotation of a fluorescent probe.

In series [9] the target is T3, [Pyruvate dehydrogenase (acetyl-transferring)] kinase isozyme 1, mitochondrial (Homo sapiens, UniProt Q15118). Conditions: NCI-H1299, 10 uM.
T3 sequence (Q15118 whole entry): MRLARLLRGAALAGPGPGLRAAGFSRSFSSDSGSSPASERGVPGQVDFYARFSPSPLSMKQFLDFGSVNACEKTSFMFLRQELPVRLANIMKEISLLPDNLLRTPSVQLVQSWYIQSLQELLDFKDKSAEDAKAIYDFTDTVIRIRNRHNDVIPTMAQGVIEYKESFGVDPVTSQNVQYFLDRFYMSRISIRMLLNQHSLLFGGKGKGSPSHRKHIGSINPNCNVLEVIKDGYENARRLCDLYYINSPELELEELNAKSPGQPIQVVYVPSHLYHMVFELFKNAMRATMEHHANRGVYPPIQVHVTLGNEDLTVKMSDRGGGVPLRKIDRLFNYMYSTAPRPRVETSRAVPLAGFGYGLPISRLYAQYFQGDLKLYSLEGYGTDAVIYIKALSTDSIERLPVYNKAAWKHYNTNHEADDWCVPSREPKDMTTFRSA
Series [10] has as its target T3, [Pyruvate dehydrogenase (acetyl-transferring)] kinase isozyme 1, mitochondrial. The series can be described thus: Inhibition of recombinant PDHK1 (unknown origin) expressed in Escherichia coli incubated for 1 hr by ELISA.
For series [11], the system named is NCI-H1299. The series can be described thus: Reduction in extracellular acidification rate in human NCI-H1299 cells at 10 uM incubated for 12 hrs. It is filed as functional, cell-based. The gist of the method: (§2)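 Cells pre-treated with varying concentrations of compound for 12 h, then oxygen consumption rate and extracellular acidification rate measured on an XF96 extracellular flux analyzer; ECAR/OCR ratio calculated from these readings.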

The target of series [12] is T2, Heat shock protein HSP90. In words: Inhibition of HSP90 in human NCI-H1299 cells assessed as increase in HSP70 protein levels at 10 uM incubated for 12 hrs by immunoblotting method. Type of series: cell-based. In short, it runs like this:
as §1

The target in series [13] is T2, Heat shock protein HSP90. In words: Inhibition of HSP90 in human NCI-H1299 cells assessed as reduction in c-MET protein levels at 10 uM incubated for 12 hrs by immunoblotting method. It is filed as cell-based. The gist of the method:
as §1

The nature of series [14]: Efflux ratio in human Caco2 cells. Conditions: Caco-2.
For series [15], the system named is NCI-H1299. The series can be described thus: Reduction in oxygen consumption rate in human NCI-H1299 cells at 10 uM incubated for 12 hrs. Type of series: functional, cell-based. In short, it runs like this:
as §2

Series [16] has as its target [Pyruvate dehydrogenase (acetyl-transferring)] kinase isozyme 4, mitochondrial (Homo sapiens, UniProt Q16654). The series can be described thus: Inhibition of recombinant PDHK4 (unknown origin) expressed in Escherichia coli incubated for 1 hr by ELISA.
For series [17], the system named is NCI-H1299. In words: Antiproliferative activity against human NCI-H1299 cells after 72 hrs by CCK8 assay. It is filed as functional, cell-based. In short, it runs like this: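 NCI-H1299 cells seeded at 3000 per well; test compound at a range of concentrations added the next day, vehicle DMSO as control; proliferation read by CCK8 kit after 72 h; IC50 derived from dose–response.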

Series [18] in a line: Apparent permeability from basolateral to apical side in human Caco2 cells. Conditions: Caco-2.
For series [19], the target named is T3, [Pyruvate dehydrogenase (acetyl-transferring)] kinase isozyme 1, mitochondrial. The series can be described thus: Inhibition of recombinant PDHK1 (unknown origin) expressed in Escherichia coli at 10 uM incubated for 1 hr by ELISA. In short, it runs like this:
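Recombinant His6-SUMO-PDHK1 was expressed in E. coli and purified on nickel resin. It was used at 0.25 µg/well on immobilized PDHA1 substrate (0.5 µg/well) with 10 µM ATP in 50 mM HEPES, 10 mM MgCl2 and 1 mM EGTA. Compounds were screened at 10 µM and percent inhibition was recorded. Detection used anti-p-PDHA1(S293) for 1 h and HRP secondary antibody for 1 h, then o-phenylenediamine, read at OD490.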

In series [20] the target is T1, [Pyruvate dehydrogenase (acetyl-transferring)] kinase isozyme 3, mitochondrial. The series can be described thus: Inhibition of PDHK3 (unknown origin). The gist of the method:
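PDHK3 was expressed in E. coli as a His6-SUMO fusion and purified on nickel resin. The substrate was His6-SUMO-PDHA1, immobilized at 0.5 µg/well, with enzyme at 0.25 µg/well and 10 µM ATP in 50 mM HEPES, 10 mM MgCl2 and 1 mM EGTA. Phosphorylation was detected with anti-p-PDHA1(S293) for 1 h, then HRP secondary antibody for 1 h. Colour was developed with o-phenylenediamine and read at OD490. IC50 came from a four-parameter fit.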

Series [21] addresses T3, [Pyruvate dehydrogenase (acetyl-transferring)] kinase isozyme 1, mitochondrial. In words: Inhibition of PDHK1 (unknown origin).

Active and inactive are the calls of the source. The rule behind the calls is not given here.

T1 sequence (Q15120 whole entry): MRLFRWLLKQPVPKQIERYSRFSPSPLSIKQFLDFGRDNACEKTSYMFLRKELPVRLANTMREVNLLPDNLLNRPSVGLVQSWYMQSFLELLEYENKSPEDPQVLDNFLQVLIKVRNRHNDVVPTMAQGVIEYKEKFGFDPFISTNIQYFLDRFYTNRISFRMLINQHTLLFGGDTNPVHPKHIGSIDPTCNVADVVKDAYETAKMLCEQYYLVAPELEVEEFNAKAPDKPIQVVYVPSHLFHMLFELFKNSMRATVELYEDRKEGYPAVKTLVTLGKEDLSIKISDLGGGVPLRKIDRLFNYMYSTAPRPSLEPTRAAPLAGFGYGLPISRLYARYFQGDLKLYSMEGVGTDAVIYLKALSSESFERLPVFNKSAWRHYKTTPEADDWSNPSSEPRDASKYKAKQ
[Pyruvate dehydrogenase (acetyl-transferring)] kinase isozyme 4, mitochondrial, sequence (Q16654 whole entry): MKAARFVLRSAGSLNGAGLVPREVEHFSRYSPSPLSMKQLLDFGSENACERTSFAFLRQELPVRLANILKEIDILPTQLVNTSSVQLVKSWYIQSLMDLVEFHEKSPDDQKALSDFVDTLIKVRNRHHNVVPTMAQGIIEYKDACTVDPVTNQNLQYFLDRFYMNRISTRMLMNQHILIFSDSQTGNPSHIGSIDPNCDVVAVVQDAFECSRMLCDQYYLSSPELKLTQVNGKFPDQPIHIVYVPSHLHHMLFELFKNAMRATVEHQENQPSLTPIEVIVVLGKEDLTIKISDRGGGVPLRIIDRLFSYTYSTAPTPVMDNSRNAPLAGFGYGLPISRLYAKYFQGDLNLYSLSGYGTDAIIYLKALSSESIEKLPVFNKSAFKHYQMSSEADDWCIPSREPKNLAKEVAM

For the compound `COc1ccccc1N1CCN(C(=O)/C=C/c2noc(-c3cc(Cl)c(O)cc3O)c2-c2ccc(O)cc2)CC1`, the IC50 worked out at 1130 nM in series [1]; 5.34 µM in series [2]; 0.512 µM at Heat shock protein HSP90 [8]; 604 nM in [10]; 1740 nM in series [16]; 9.21 µM in the series with NCI-H1299 [17] (NCI-H1299, 72 h). For the same compound, the inhibition result (on Heat shock protein HSP90 [3]; at Heat shock protein HSP90 [7]; in series [9]; in the series on NCI-H1299 [11]; at Heat shock protein HSP90 [12]; at Heat shock protein HSP90 [13]) was “Active” in each case. Moreover, the inhibition entry in the series with NCI-H1299 [15] is “Active”. For the same compound, in [4], the Papp A→B stood at 11.2 ×10⁻⁶ cm/s. Moreover, the outcome with NCI-H1299 [5] and in the series on NCI-H1299 [6] was Active. Besides, the efflux ratio in series [14] worked out at 1.38. Also, the inhibition entry in the series with NCI-H1299 [17] was “Dose-dependent effect”; in [19], greater than 50%. In addition, in [18], the Papp B→A turned out to be 15.5 ×10⁻⁶ cm/s.
Turning to `C[C@@H]1C[C@H]2O[C@@H]2/C=C\C=C\C(=O)Cc2c(Cl)c(O)cc(O)c2C(=O)O1` [RADICICOL], the IC50 in series [20] came out at 230 µM; in [21], 400 µM.

The term IC50 denotes the concentration that inhibits the measured activity by half. The inhibition is the change of the read-out against control, counted positive when it falls. What is called Papp A→B is the apparent permeability from the apical to the basolateral side of a cell layer. Broadly, the efflux ratio is a quotient of directional permeabilities that is used to spot active efflux. One may read the Papp B→A as the apparent permeability from the basolateral to the apical side of a cell layer.

Values taken from ChEMBL document CHEMBL3352550, “Discovery and optimization of 4,5-diarylisoxazoles as potent dual inhibitors of pyruvate dehydrogenase kinase and heat shock protein 90” (J Med Chem, 2014).
